These results are taken from ChEMBL document CHEMBL5033998, “Discovery of DDO-2213 as a Potent and Orally Bioavailable Inhibitor of the WDR5-Mixed Lineage Leukemia 1 Protein-Protein Interaction for the Treatment of MLL Fusion Leukemia” (J Med Chem, 2021).

Data set [1] can be described thus: Metabolic stability in human liver microsomes assessed as half life at 1 uM in presence of NADPH by LC-MS/MS analysis. The class given is ADME, Microsome. The method in brief:
(§1)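 Compound at 1 μM preincubated 5 min at 37 °C with human or rat liver microsomes (0.7 mg/mL) in 100 mM PBS pH 7.4; reaction started with 1 mM NADPH.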
On the technique in general: Liver microsomes are a subcellular fraction often used to study metabolism.

Data set [2] addresses T1, Histone-lysine N-methyltransferase 2A (Homo sapiens, UniProt Q03164). The data set is described as follows: Inhibition of MLL1 (unknown origin) in human MV4-11 cells assessed as decrease in H3Kme1 level at 1 to 10 uM measured after 7 days by Western blot analysis. The class given is cell-based. To be noted: dose 1-10 µM, time 7.0 day. The method in brief: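 MV4-11 cells exposed to 1, 2.5, 5 and 10 μM; H3K4me1/me2/me3 assessed by Western blot with histone H3 as loading control. Blots blocked in 1% BSA 1 h, primary antibody overnight at 4 °C, DyLight 800 secondary 1 h at 37 °C, infrared imaging.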
(A western blot detects proteins with antibodies after separation by electrophoresis.)

Data set [3] concerns the target Histone-lysine N-methyltransferase 2A/WDR5 (Homo sapiens, UniProt P61964). The data set is described as follows: Inhibition of MLL1-WDR5 (unknown origin) protein-protein interaction using Thr-FAM as probe by fluorescence polarization competition assay. The essentials:
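Competitive FP with WDR5 and 10mer-Thr-FAM probe in 100 mM KH2PO4, 25 mM KCl, 0.01% Triton X-100, pH 6.5; read at λex 485 ± 25 nm, λem 535 ± 25 nm. IC50 from three independent replicates ± SD.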
(In general: Fluorescence polarisation rises when a labelled molecule tumbles more slowly, as on binding a larger partner.)

In data set [4] the test system is MV4-11. Briefly: Antiproliferative activity against human MV4-11 cells assessed as cell viability incubated for 72 hrs by CCK8 assay. The data set is classed as functional, cell-based. To be noted: MV4-11, 72 h. The method in brief: (§2)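 Cells seeded at 3000–6000 per well, exposed to inhibitor at several concentrations for 72 h; viability read with CCK8 kit. MV4-11 and K562 grown in modified IMDM + 10% FBS, pen/strep; MOLM-13 in RPMI-1640 + 10% FBS; HUVEC in modified DMEM + 10% FBS; 37 °C, 5% CO2. IC50 as mean ± SD of three independent experiments.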

A further data set deals with K562. Briefly: Antiproliferative activity against human K562 cells assessed as cell viability incubated for 72 hrs by CCK8 assay. The data set is classed as functional, cell-based. The conditions noted are these: K562, 72 h. The essentials: as §2
For a further data set, the system named is HUVEC. Briefly: Antiproliferative activity against human HUVEC cells assessed as cell viability incubated for 72 hrs by CCK8 assay. The data set is classed as cell-based. The essentials:
as §2

The target of data set [5] is Histone-lysine N-methyltransferase EZH2 (Homo sapiens, UniProt Q15910). Briefly: Inhibition of EZH2 (unknown origin) assessed as effect on H3K27 methylation incubated for 30 mins by Alphascreen assay. The method in brief:
(§3)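 AlphaScreen: enzyme, SAM and compound mixed in 10 mM PBS for 30 min at room temperature; acceptor beads and substrate antibody added, 30 min at room temperature, then streptavidin donor beads; read on AlphaScreen reader.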

Data set [6] concerns the target Protein arginine N-methyltransferase 5 (Homo sapiens, UniProt O14744). Briefly: Inhibition of PRMT5 (unknown origin) assessed as effect on H3R8/H4R3 methylation incubated for 30 mins by Alphascreen assay. The method in brief: as §3
Data set [7] is described as follows: Metabolic stability in rat liver microsomes assessed as half life at 1 uM in presence of NADPH by LC-MS/MS analysis. The class given is ADME, Microsome. The essentials:
as §1

A short description of data set [8]: Tmax in Sprague-Dawley rat at 10 mg/kg, po measured upto 24 hrs by LC-MS/MS analysis. The data set is classed as ADME, organism-based. The conditions noted are these: in vivo. The method in brief:
(§4)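 Male SD rats, 6–8 weeks, 220 ± 30 g; single oral dose 10 mg/kg (n = 3). Plasma sampled at 0, 0.25, 0.5, 1, 2, 4, 6, 8 and 24 h, stored at −80 °C, quantified by LC-MS/MS; parameters reported as mean ± SEM.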

Data set [9] in a line: AUC (0 to t) in Sprague-Dawley rat at 10 mg/kg, po measured upto 24 hrs by LC-MS/MS analysis. The data set is classed as ADME, organism-based. On the set-up: route oral, dose 10 mg/kg, time <=24. To be noted: in vivo. The method in brief: as §4
A short description of data set [10]: AUC (0 to t) in Sprague-Dawley rat at 2 mg/kg, iv measured upto 24 hrs by LC-MS/MS analysis. The data set is classed as ADME, organism-based. On the set-up: route intravenous, dose 2 mg/kg, time <=24. The conditions noted are these: in vivo.
Data set [11] is described as follows: AUC (0 to infinity) in Sprague-Dawley rat at 10 mg/kg, po measured upto 24 hrs by LC-MS/MS analysis. On the set-up: route oral, dose 10 mg/kg, time <=24. The class given is ADME, organism-based. The conditions noted are these: in vivo. The method in brief: as §4
The nature of data set [12]: Apparent clearance in Sprague-Dawley rat at 10 mg/kg, po measured upto 24 hrs by LC-MS/MS analysis. The conditions noted are these: in vivo. The data set is classed as ADME, organism-based. The essentials: as §4
The nature of data set [13]: MRT in Sprague-Dawley rat at 2 mg/kg, iv measured upto 24 hrs by LC-MS/MS analysis. The data set is classed as ADME, organism-based. To be noted: in vivo.
Data set [14] deals with MV4-11. Briefly: Antitumor activity against human MV4-11 cells xenografted in Balb/c nude mouse assessed as tumor growth inhibition at 40 mg/kg, po administered daily for 21 days relative to control. The data set is classed as functional. To be noted: MV4-11, po, 504 h, time 21 day, read-out: TGI. The method in brief: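 Female BALB/c nude mice (6–8 weeks) given ~5 × 10^6 MV4-11 cells in 0.2 mL PBS into the flank; at 100–150 mm3 randomized (6/group) to vehicle (0.9% saline) or 40, 80, 120 mg/kg oral (hydrochloride salt) daily for 21 days. Volume = length × width²/2 every other day; GI% = [1 − (TVt − TV0)/(CVt − CV0)] × 100%.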

For data set [15], the system named is MV4-11. Briefly: Antitumor activity against human MV4-11 cells xenografted in Balb/c nude mouse assessed as tumor weight inhibition at 40 mg/kg, po administered daily for 21 days relative to control. The conditions noted are these: MV4-11, po, 504 h, time 21 day. The class given is functional. The method in brief: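 MV4-11 flank xenografts (~5 × 10^6 cells) in female BALB/c nude mice, 6 per group; daily oral dosing (40, 80, 120 mg/kg) or saline vehicle for 21 days, then tumors excised and weighed.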

Data set [16] has as its target WD repeat-containing protein 5 (Homo sapiens) (UniProt P61964). Briefly: Binding affinity to WDR5 (unknown origin) assessed as change in entropy by isothermal titration calorimetry assay.
The target of data set [17] is T1, Histone-lysine N-methyltransferase 2A. The data set is described as follows: Inhibition of MLL1 (unknown origin) in human MV4-11 cells assessed as decrease in Meis1 mRNA level at 1 to 10 uM measured after 7 days by RT-PCR analysis. The data set is classed as cell-based. The essentials: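 MV4-11 cells treated 7 days at 0, 1, 2.5, 5, 10 μM; total RNA extracted with TRIzol and Hoxa9/Meis1 transcripts measured by quantitative RT-PCR, in triplicate (n = 3); Student's t-tests.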

Data set [18] in a line: Toxicity in Balb/c nude mouse xenografted with human MV4-11 cells assessed as tolerability at 40 to 120 mg/kg, po administered daily for 21 days relative to control. The data set is classed as organism-based. To be noted: in vivo, 504 h. The method in brief:
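Nude BALB/c females bearing MV4-11 xenografts, dosed orally each day for 21 days at 40, 80 or 120 mg/kg, saline vehicle controls (6 mice/group); body weight recorded every other day.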

For data set [19], the target named is T1, Histone-lysine N-methyltransferase 2A. Briefly: Inhibition of MLL1 (unknown origin) in human MV4-11 cells assessed as decrease in Hoxa9 mRNA level at 1 to 10 uM measured after 7 days by RT-PCR analysis. To be noted: dose 1-10 µM, time 7.0 day.
The target is the same in data set [20]. The data set is described as follows: Inhibition of MLL1 (unknown origin) histone methyltransferase activity assessed as inhibition of H3K4 methylation incubated for 30 mins by chemiluminescence assay.

Calls of active or inactive are those of the source. Where only a bound is given, the exact number is not on record here.

T1 sequence (Q03164 1-2718 limits assumed): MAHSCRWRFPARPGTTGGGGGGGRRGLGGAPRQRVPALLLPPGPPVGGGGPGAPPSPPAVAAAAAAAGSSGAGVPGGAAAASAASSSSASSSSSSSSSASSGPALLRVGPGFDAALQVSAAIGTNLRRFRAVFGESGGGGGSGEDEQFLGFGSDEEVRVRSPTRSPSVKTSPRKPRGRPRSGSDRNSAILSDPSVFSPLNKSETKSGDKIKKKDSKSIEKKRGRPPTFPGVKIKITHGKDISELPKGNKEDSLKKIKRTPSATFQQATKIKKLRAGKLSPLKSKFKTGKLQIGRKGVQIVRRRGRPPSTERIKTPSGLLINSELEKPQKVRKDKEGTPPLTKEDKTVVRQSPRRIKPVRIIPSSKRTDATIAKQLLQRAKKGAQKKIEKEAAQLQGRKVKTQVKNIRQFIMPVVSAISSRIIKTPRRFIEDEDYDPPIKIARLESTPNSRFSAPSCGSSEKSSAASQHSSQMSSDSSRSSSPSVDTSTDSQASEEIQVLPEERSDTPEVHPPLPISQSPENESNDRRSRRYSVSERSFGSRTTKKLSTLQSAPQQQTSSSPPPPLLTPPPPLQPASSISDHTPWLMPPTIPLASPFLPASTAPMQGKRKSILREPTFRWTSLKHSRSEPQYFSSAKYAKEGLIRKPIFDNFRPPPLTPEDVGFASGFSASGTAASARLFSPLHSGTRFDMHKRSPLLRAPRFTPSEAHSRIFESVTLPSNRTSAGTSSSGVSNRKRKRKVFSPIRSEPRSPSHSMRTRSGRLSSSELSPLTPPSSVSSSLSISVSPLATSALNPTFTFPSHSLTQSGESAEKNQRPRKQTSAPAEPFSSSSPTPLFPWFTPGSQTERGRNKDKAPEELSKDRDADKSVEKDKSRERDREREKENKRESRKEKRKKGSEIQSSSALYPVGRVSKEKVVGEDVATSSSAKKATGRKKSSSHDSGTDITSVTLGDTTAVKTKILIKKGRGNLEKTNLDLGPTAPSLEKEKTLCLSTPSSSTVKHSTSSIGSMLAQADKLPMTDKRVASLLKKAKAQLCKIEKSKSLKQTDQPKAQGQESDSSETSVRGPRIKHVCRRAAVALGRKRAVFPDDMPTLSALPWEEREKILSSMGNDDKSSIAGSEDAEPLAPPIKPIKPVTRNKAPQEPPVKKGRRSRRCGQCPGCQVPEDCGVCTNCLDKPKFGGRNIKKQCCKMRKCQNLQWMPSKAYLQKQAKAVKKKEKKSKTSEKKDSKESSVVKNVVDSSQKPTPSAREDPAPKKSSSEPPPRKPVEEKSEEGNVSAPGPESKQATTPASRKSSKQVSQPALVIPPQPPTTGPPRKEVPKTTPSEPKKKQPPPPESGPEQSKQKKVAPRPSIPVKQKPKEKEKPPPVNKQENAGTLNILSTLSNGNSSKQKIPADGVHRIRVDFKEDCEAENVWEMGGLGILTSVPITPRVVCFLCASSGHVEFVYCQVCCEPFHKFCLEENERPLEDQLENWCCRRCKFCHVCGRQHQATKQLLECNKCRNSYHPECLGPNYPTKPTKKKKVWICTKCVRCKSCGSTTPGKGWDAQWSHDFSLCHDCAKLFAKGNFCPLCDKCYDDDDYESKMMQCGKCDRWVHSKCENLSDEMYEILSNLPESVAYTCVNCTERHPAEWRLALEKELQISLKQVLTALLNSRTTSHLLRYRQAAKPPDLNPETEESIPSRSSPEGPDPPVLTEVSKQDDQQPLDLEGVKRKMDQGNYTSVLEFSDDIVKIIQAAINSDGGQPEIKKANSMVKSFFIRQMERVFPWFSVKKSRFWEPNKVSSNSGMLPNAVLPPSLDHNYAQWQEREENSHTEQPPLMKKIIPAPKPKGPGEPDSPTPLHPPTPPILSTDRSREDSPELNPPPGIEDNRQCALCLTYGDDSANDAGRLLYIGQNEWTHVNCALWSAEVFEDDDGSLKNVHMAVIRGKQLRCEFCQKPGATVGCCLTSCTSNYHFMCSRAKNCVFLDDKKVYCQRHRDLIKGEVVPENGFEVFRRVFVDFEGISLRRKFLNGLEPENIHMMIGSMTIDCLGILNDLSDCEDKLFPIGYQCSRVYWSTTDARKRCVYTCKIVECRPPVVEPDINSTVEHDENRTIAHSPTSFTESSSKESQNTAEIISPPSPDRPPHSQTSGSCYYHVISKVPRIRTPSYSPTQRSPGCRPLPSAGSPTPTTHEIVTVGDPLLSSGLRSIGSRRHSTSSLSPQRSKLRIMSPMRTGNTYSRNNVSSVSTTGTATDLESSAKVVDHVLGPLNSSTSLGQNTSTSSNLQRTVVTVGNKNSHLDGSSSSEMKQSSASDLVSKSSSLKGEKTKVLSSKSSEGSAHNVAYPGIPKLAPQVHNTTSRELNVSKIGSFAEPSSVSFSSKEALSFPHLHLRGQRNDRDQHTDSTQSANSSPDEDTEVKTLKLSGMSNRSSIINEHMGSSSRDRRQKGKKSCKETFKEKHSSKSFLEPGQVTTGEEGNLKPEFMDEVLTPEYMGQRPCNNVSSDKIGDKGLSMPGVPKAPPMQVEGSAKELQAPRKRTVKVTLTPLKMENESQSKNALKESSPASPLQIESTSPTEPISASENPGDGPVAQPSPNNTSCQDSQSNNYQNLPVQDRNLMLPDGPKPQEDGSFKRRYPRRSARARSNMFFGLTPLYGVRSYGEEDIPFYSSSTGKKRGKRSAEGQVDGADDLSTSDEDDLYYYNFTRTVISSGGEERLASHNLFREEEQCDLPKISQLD
T1 sequence (Q03164 2719-3969 limits assumed): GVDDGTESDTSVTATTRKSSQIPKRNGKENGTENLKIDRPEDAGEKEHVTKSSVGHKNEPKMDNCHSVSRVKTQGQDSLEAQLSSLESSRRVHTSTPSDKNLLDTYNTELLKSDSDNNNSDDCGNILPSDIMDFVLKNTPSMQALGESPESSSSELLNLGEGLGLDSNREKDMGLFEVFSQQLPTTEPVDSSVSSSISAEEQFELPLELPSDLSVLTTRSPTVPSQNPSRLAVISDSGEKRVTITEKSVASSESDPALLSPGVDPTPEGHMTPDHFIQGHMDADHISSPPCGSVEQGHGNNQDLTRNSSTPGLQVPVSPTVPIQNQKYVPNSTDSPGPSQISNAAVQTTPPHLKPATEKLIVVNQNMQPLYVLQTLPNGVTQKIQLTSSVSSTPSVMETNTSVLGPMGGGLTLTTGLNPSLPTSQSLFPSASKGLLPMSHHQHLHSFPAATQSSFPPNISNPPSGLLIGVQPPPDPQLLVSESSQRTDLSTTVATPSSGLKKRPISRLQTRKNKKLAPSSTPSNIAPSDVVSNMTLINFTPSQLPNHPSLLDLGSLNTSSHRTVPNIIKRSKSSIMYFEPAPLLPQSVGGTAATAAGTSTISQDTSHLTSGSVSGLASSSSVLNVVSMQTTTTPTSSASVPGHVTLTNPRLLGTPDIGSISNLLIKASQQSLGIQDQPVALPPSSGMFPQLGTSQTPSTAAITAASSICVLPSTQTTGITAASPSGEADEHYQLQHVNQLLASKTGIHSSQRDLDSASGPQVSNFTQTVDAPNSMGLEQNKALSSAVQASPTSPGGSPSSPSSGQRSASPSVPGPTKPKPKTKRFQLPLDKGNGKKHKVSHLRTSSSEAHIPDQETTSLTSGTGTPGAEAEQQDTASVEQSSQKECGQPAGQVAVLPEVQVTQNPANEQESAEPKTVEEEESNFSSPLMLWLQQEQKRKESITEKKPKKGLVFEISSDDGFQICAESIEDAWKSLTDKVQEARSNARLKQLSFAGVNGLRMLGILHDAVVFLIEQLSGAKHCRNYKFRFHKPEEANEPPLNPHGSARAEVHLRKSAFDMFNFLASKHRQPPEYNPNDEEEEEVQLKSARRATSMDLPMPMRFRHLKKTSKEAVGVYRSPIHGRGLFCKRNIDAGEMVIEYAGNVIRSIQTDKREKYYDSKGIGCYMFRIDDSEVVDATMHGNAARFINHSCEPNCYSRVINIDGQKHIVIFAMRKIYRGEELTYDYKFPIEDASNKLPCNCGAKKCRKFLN
Sequence of Protein arginine N-methyltransferase 5 (O14744 whole entry): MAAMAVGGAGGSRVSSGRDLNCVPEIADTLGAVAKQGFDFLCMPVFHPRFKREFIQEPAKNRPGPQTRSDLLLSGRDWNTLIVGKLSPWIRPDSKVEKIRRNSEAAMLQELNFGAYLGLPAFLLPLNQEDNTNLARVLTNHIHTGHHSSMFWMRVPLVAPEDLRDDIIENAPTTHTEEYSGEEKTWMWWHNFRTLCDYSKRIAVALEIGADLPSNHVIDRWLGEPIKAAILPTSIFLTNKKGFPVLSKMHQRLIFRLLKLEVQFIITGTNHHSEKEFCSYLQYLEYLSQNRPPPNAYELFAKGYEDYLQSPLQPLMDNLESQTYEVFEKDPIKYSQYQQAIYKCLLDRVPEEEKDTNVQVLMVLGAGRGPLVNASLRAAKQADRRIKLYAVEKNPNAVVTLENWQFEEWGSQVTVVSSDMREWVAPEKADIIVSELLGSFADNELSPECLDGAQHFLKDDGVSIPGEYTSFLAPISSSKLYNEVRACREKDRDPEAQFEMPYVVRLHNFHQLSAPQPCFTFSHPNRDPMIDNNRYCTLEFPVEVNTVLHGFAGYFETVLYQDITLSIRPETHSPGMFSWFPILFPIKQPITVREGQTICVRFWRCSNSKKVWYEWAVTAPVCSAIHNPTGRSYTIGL

The term half-life denotes the time needed for the level to fall by half in the phase considered. Usually IC50 stands for the point on the concentration scale where inhibition reaches its midpoint. For orientation: Tmax means the time at which the peak concentration occurs. One may read the AUC(0-t) as the area under the concentration-time curve up to a stated or last time point. Higher therefore signals high exposure. In general, AUC(0-inf) refers to total exposure, with the tail of the curve extrapolated. In general, CL/F refers to clearance divided by bioavailability, as obtained after extravascular dosing. By MRT is commonly meant the average time that molecules of a dose stay in the body. Consider `CN1CCN(c2cc(F)c(-c3ccc(C(=O)N(C)C)cc3)cc2Nc2ncnc(Cl)c2N)CC1`, for which the half-life at 1 µM was found to be 1.17 h in [1] and 1.1 h in data set [7]. The inhibition entry in [2] and in data set [19] was “Dose-Dependent Effect” each time. Besides, the IC50 in data set [3] was 0.029 µM; in the data set on MV4-11 [4], 12.6 µM; with K562 it was above 100 µM; in the data set on HUVEC, above 100 µM; in data set [5], above 100 µM; in [6], above 100 µM. Moreover, in data set [20], the half-maximal inhibitory concentration (IC50) was found to be 0.78 µM. Besides, in data set [8], the Tmax came to 2 h. In addition, the AUC(0-t) at 24 h worked out at 1320 ng·h/mL in data set [9] and 411 ng·h/mL in [10]. In [11], this compound displayed an AUC(0-inf) of 1740 ng·h/mL. Further, the CL/F in data set [12] is 97.2 mL/min/kg. The mean residence time MRT in data set [13] worked out at 1.18 h. The results for the inhibition in vivo at 40 mg/kg in the data set on MV4-11 [14] and with MV4-11 [15] were 39.4% and 36.4%, respectively. The -TdeltaS in data set [16] came to 2.51 kcal/mol. Further, the inhibition entry in data set [17] is “Active”. For the same compound, the Activity result in data set [18] is on record as “Non-Toxic”.
